Experimental data as given in ChEMBL document CHEMBL3813671, “Unexpected Discovery of Dichloroacetate Derived Adenosine Triphosphate Competitors Targeting Pyruvate Dehydrogenase Kinase To Inhibit Cancer Proliferation” (J Med Chem, 2016).
Active and inactive are the calls of the source. No cut-off for these calls is given here.

What was measured:
MCF7 [1] = experiment: Induction of apoptosis in human MCF7 assessed as late apoptotic cells at 20 uM after 15 hrs by FITC-annexin V/propidium iodide staining-based flow cytometric analysis (reference value: 1.95%); assay type: functional
MCF7 [2] = experiment: Induction of apoptosis in human MCF7 assessed as viable cells at 20 uM by FITC-annexin V/propidium iodide staining-based flow cytometric analysis; assay type: functional, cell-based; conditions: TDE = time-dependent effect
MCF7 [3] = experiment: Induction of apoptosis in human MCF7 assessed as viable cells at 20 uM after 5 hrs by FITC-annexin V/propidium iodide staining-based flow cytometric analysis (reference value: 93.8%); assay type: functional; conditions: MCF7, 5 h, read-out: Activity
MCF7 [4] = experiment: Induction of apoptosis in human MCF7 assessed as early apoptotic cells at 20 uM after 15 hrs by FITC-annexin V/propidium iodide staining-based flow cytometric analysis (reference value: 2.38%); assay type: functional
[5] = target: T1, [Pyruvate dehydrogenase (acetyl-transferring)] kinase isozyme 1, mitochondrial (Homo sapiens, UniProt Q15118); experiment: Inhibition of PDK1 in human MCF7 cells assessed as decrease in lactate production at 5 to 20 uM after 12 hrs; assay type: cell-based
T1 sequence (Q15118 whole entry): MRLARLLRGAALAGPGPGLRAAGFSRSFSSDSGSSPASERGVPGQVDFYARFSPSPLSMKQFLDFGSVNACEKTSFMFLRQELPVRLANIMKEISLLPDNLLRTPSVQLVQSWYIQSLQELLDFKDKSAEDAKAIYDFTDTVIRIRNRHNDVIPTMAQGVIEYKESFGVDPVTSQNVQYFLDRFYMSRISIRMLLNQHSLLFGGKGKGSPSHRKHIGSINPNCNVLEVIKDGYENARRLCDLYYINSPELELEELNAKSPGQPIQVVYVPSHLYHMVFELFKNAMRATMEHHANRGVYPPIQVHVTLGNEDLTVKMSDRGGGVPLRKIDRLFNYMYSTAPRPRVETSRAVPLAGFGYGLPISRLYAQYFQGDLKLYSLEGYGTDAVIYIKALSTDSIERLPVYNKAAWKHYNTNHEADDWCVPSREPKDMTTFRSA

MCF7 [6] = experiment: Reversal of hyperpolarized mitochondrial membrane potential in human MCF7 cells assessed as cells with vital and intact mitochondrial membranes at 5 uM after 12 hrs by JC1 staining-based flow cytometric analysis; assay type: functional
Outline: (§1)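 MCF-7 cells treated 12 h (5, 10 or 20 µM), then stained with JC-1. Depolarization read as the ratio of green J-monomer to red J-aggregate fluorescence.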

[7] = Cytotoxicity against human MCF10A cells assessed as growth inhibition at 20 uM after 72 hrs by MTT assay relative to control; assay type: cell-based, MCF-10A; conditions: read-out: GI
MCF7 [8] = experiment: Induction of apoptosis in human MCF7 assessed as early apoptotic cells at 20 uM after 5 hrs by FITC-annexin V/propidium iodide staining-based flow cytometric analysis (reference value: 2.38%); assay type: functional
MCF7 [9] = experiment: Induction of apoptosis in human MCF7 assessed as late apoptotic cells at 20 uM after 10 hrs by FITC-annexin V/propidium iodide staining-based flow cytometric analysis (reference value: 1.95%); assay type: functional
A549 [10] = experiment: Cytotoxicity against human A549 cells assessed as growth inhibition at 40 uM after 72 hrs by MTT assay relative to control; assay type: functional, cell-based
[11] = target: T1, [Pyruvate dehydrogenase (acetyl-transferring)] kinase isozyme 1, mitochondrial; experiment: Binding affinity to recombinant N-terminal 6xHis-SUMO-tagged human PDK1 (29 to 436 residues) expressed in Escherichia coli BL-21 by isothermal titration calorimetric method
Outline: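 Ligand titrated into PDK1 (10 or 20 µM) by ITC at 25 °C, 2.5 µL injections into a 300 µL cell. Protein is His-SUMO-tagged, co-expressed with GroEL/GroES in E. coli BL-21, purified by Ni-IMAC and gel filtration.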

MCF7 [12] = experiment: Induction of apoptosis in human MCF7 assessed as viable cells at 20 uM after 10 hrs by FITC-annexin V/propidium iodide staining-based flow cytometric analysis (reference value: 93.8%); assay type: functional; conditions: MCF7, 10 h, read-out: Activity
MCF7 [13] = experiment: Induction of apoptosis in human MCF7 assessed as viable cells at 20 uM after 15 hrs by FITC-annexin V/propidium iodide staining-based flow cytometric analysis (reference value: 93.8%); assay type: functional; conditions: MCF7, 15 h, read-out: Activity
MCF7 [14] = experiment: Induction of apoptosis in human MCF7 assessed as late apoptotic cells at 20 uM after 5 hrs by FITC-annexin V/propidium iodide staining-based flow cytometric analysis (reference value: 1.95%); assay type: functional
[15] = target: T1, [Pyruvate dehydrogenase (acetyl-transferring)] kinase isozyme 1, mitochondrial; experiment: Inhibition of PDK1 in human MCF7 cells assessed as increase in ratio of oxygen consumption rate to extracellular acidification rate at 20 uM after 12 hrs; assay type: cell-based
Outline: (§2)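 MCF-7 cells at 2.7×10⁴ cells/well in XF24 plates, attached, then grown 24 h at 37 °C in 5% CO2. Treated 12 h at 5, 10 or 20 µM, rinsed into glycolysis stress-test medium and held 1 h at 37 °C without CO2. OCR, ECAR and PPR then measured on a Seahorse XFe24 analyser. Significance P < 0.05 versus untreated control.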

[16] = target: T1, [Pyruvate dehydrogenase (acetyl-transferring)] kinase isozyme 1, mitochondrial; experiment: Inhibition of PDK1 in human MCF7 cells assessed as decrease in extracellular acidification rate after 12 hrs; assay type: cell-based; outline: as §2
[17] = target: T1, [Pyruvate dehydrogenase (acetyl-transferring)] kinase isozyme 1, mitochondrial; experiment: Inhibition of PDK1 in human MCF7 cells assessed as decrease in proton production rate after 12 hrs; assay type: cell-based; outline: as §2
MCF7 [18] = experiment: Cytotoxicity against human MCF7 cells assessed as growth inhibition at 40 uM after 72 hrs by MTT assay relative to control; assay type: functional, cell-based
MCF7 [19] = experiment: Induction of apoptosis in human MCF7 assessed as necrotic cells at 20 uM after 5 hrs by FITC-annexin V/propidium iodide staining-based flow cytometric analysis (reference value: 1.86%); assay type: functional
[20] = Cytotoxicity against human MCF10A cells assessed as growth inhibition at 10 uM after 72 hrs by MTT assay relative to control; assay type: cell-based, MCF-10A; conditions: read-out: GI
Sus scrofa [21] = organism: Sus scrofa; experiment: Activation of pig heart PDC assessed as production of NADH at 50 uM in presence of ATP
Outline: (§3)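 Pig heart PDC (80 µg/ml, carrying intrinsic PDK activity) preincubated 40 min at 37 °C in Mops pH 7.20 buffer with NaF, acetyl-CoA, NADH and DTT. Kinase step 3 min at 37 °C with 55 µM ADP and 100 µM ATP, or no ATP. Stopped with ADP/pyruvate. Residual PDC activity then read as NADH formation at 340 nm, 37 °C, in Tris pH 7.8 with TPP, NAD+, pyruvate and CoA.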

MCF7 [22] = experiment: Induction of apoptosis in human MCF7 assessed as early apoptotic cells at 20 uM after 10 hrs by FITC-annexin V/propidium iodide staining-based flow cytometric analysis (reference value: 2.38%); assay type: functional
[23] = target: T1, [Pyruvate dehydrogenase (acetyl-transferring)] kinase isozyme 1, mitochondrial; experiment: Inhibition of recombinant N-terminal 6xHis-SUMO-tagged human PDK1 (29 to 436 residues) expressed in Escherichia coli BL-21 assessed as activation of PDC at 50 uM
MCF7 [24] = experiment: Reversal of hyperpolarized mitochondrial membrane potential in human MCF7 cells assessed as cells with vital and intact mitochondrial membranes at 20 uM after 12 hrs by JC1 staining-based flow cytometric analysis; assay type: functional; outline: as §1
[25] = target: T1, [Pyruvate dehydrogenase (acetyl-transferring)] kinase isozyme 1, mitochondrial; experiment: Inhibition of recombinant N-terminal 6xHis-SUMO-tagged human PDK1 (29 to 436 residues) expressed in Escherichia coli BL-21 assessed as suppression of PDC phosphorylation at S293 at 50 uM after 30 mins by Western blot method
[26] = target: T1, [Pyruvate dehydrogenase (acetyl-transferring)] kinase isozyme 1, mitochondrial; experiment: Inhibition of PDK1 in human MCF7 cells assessed as increase in oxygen consumption rate at 5 to 20 uM after 12 hrs; assay type: cell-based; outline: as §2
MCF7 [27] = experiment: Reversal of hyperpolarized mitochondrial membrane potential in human MCF7 cells after 12 hrs by JC1 staining-based flow cytometric analysis; assay type: functional, cell-based
MCF7 [28] = experiment: Induction of apoptosis in human MCF7 assessed as necrotic cells at 20 uM after 15 hrs by FITC-annexin V/propidium iodide staining-based flow cytometric analysis (reference value: 1.86%); assay type: functional
MCF7 [29] = experiment: Reversal of hyperpolarized mitochondrial membrane potential in human MCF7 cells assessed as cells with vital and intact mitochondrial membranes at 10 uM after 12 hrs by JC1 staining-based flow cytometric analysis; assay type: functional; outline: as §1
MCF7 [30] = experiment: Induction of apoptosis in human MCF7 assessed as necrotic cells at 20 uM after 10 hrs by FITC-annexin V/propidium iodide staining-based flow cytometric analysis (reference value: 1.86%); assay type: functional
A549 [31] = experiment: Cytotoxicity against human A549 cells assessed as growth inhibition after 72 hrs by MTT assay; assay type: functional, cell-based; conditions: A549, 72 h
[32] = target: T1, [Pyruvate dehydrogenase (acetyl-transferring)] kinase isozyme 1, mitochondrial; experiment: Inhibition of recombinant N-terminal 6xHis-SUMO-tagged human PDK1 (29 to 436 residues) expressed in Escherichia coli BL-21 assessed as phosphorylation of RYHGHSMSDP at 50 uM after 30 mins by Kinase-Glo luminescent assay
MCF7 [33] = experiment: Reversal of hyperpolarized mitochondrial membrane potential in human MCF7 cells assessed as J-monomer/J-aggregate ratio at 20 uM after 12 hrs by JC1 staining-based flow cytometric analysis; assay type: functional; outline: as §1
MCF7 [34] = experiment: Induction of mitochondrial membrane potential depolarization in human MCF7 cells at 40 uM after 12 hrs by TMRM staining-based assay; assay type: functional, cell-based
Sus scrofa [35] = organism: Sus scrofa; experiment: Activation of pig heart PDC assessed as production of NADH at 50 uM in absence of ATP; outline: as §3
MCF7 [36] = experiment: Cytotoxicity against human MCF7 cells assessed as growth inhibition after 72 hrs by MTT assay; assay type: functional, cell-based; conditions: MCF7, 72 h
MCF7 [37] = experiment: Cytotoxicity against human MCF7 cells assessed as growth inhibition at 20 uM after 72 hrs by IncuCyte Zoom live cells imaging method; assay type: functional, cell-based
[38] = target: T1, [Pyruvate dehydrogenase (acetyl-transferring)] kinase isozyme 1, mitochondrial; experiment: Inhibition of PDK1 in human MCF7 cells assessed as increase in oxygen consumption rate at 40 uM after 12 hrs; assay type: cell-based
A549 [39] = experiment: Cytotoxicity against human A549 cells assessed as growth inhibition at 20 uM after 72 hrs by IncuCyte Zoom live cells imaging method; assay type: functional, cell-based

## O=C(Nc1ccc(Cl)c(C(F)(F)F)c1)C(Cl)Cl
MCF7 [1]
  Activity: 14.2%
MCF7 [2]
  Activity: tde
MCF7 [3]
  viability at 20 µM: 82.4%
MCF7 [4]
  Activity: 2.65%
[5]
  inhibition: Active
MCF7 [6]
  Activity: 79.7%
[7]
  inhibition at 72 h, 20 µM: 10.3%
MCF7 [8]
  Activity: 1.98%
MCF7 [9]
  Activity: 11.8%
A549 [10]
  growth inhibition (GI): Active
[11]
  Kd: 40.8 µM
MCF7 [12]
  viability at 20 µM: 81.9%
MCF7 [13]
  viability at 20 µM: 78.2%
MCF7 [14]
  Activity: 10.2%
[15]
  inhibition: Active
[16]
  inhibition: Dose-dependent effect
[17]
  inhibition: Dose-dependent effect
MCF7 [18]
  growth inhibition (GI): Active
MCF7 [19]
  Activity: 5.41%
[20]
  inhibition at 72 h, 10 µM: 3.51%
Sus scrofa [21]
  Activity: inactive
MCF7 [22]
  Activity: 2.88%
[23]
  inhibition: Active
MCF7 [24]
  Activity: 46.8%
[25]
  inhibition: Active
[26]
  inhibition: Dose-dependent effect
MCF7 [27]
  Activity: Dose-dependent effect
MCF7 [28]
  Activity: 4.96%
MCF7 [29]
  Activity: 65%
MCF7 [30]
  Activity: 3.47%
A549 [31]
  IC50: 7.46 µM
[32]
  inhibition: Active
MCF7 [33]
  Ratio: 1.69
MCF7 [34]
  Activity: Active
Sus scrofa [35]
  Activity: Active
MCF7 [36]
  IC50: 3.12 µM
MCF7 [37]
  growth inhibition (GI): Active
[38]
  inhibition: inactive
A549 [39]
  growth inhibition (GI): Active
